The values below come from ChEMBL document CHEMBL1955718, “Discovery of new orally effective analgesic and anti-inflammatory hybrid furoxanyl N-acylhydrazone derivatives” (Bioorg Med Chem, 2012).

The structures appear in SMILES notation. Activity calls are given as the source filed them. Bounds are passed on as bounds.

The test system of series [1] is HT-29. Description: Inhibition of NF-kappaB activation expressed in human HT-29 cells assessed as inhibition of TNFalpha-stimulated IL8 release at 50 uM after 24 hrs by flow cytometric analysis relative to control. The class given is cell-based. In a few lines:
(§1)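 Reporter HT-29-NF-κB-hrGFP cells pretreated 2 h with compound (DMSO <0.5%) at the highest concentration with 100% survival, then stimulated with TNF-α (3 ng/mL final) for 18–24 h at 37 °C. IL-8 in clarified supernatant measured by flow cytometric bead assay (500 events). Expressed as % of TNF-α/DMSO control ± SD; thalidomide as reference.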

Series [2] concerns Salmonella typhimurium. Description: Induction of mutagenesis in Salmonella Typhimurium TA98 assessed as number of revertants at 6 to 500 ug/plate in absence of mouse liver S9 fraction. The class given is toxicity, organism-based. The note with it: salmonella enterica subsp. enterica serovar typhimurium.
Series [3] in a line: Induction of NO release in 0.1 M Tris-HCl and 0.1 mM DTPA at pH 7.4 measured for 20 mins in presence of cysteine. The class given is physicochemical. The following applies: buffer, pH 7.4, 20 min. In a few lines:
(§2)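 Electrochemical NO detection with an ISO-NOP sensor. Compounds in DMSO added to 0.1 M Tris-HCl, 0.1 mM DTPA at pH 7.4 or 8.3. Cysteine (300 or 100 µM) added and NO recorded for 20 min at 25 or 37 °C; compound:Cys ratio 1:1 at 25 °C, with 3:1 and 37 °C runs also made.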

A short description of series [4]: Induction of NO release in 0.1 M Tris-HCl and 0.1 mM DTPA at pH 8.3 measured for 20 mins in presence of cysteine. The format is physicochemical. The following applies: buffer, pH 8.3, 20 min. In a few lines: as §2
Series [5] deals with Rattus norvegicus. Description: Antihyperalgesic activity against carrageenan-induced thermal hyperalgesia in Wistar rat assessed as latency of withdrawal response at 100 umol/kg, po administered 1 hr before carrageenan challenge measured after 3 hrs by hot plate test. The format is functional. In a few lines: (§3)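 Wistar rats of both sexes (150–200 g) were dosed orally as a suspension in 5% arabic gum in saline, with vehicle controls. After 1 h, 0.1 mL 1% carrageenan (1 mg/paw) or saline was injected subplantar into the hind paws. Left hind paw withdrawal latency was read on a 51 °C hot plate at 0–240 min (cut-off 20 s). Δlatency = time-0 minus later latency; mean ± SEM, n = 8–10; t-test.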

The subject of series [6] is Salmonella typhimurium. Description: Induction of mutagenesis in Salmonella Typhimurium TA98 assessed as number of revertants at 6 to 500 ug/plate in presence of mouse liver S9 fraction. The following applies: salmonella enterica subsp. enterica serovar typhimurium. The class given is toxicity, organism-based.
For series [7], the system named is HT-29. Description: Inhibition of TNF-alpha-induced NFkappaB activation expressed in human HT-29 cells coexpressing hrGFP at 50 uM after 24 hrs by propidium iodide staining-based flow cytometric analysis relative to control. The format is cell-based. A digest of the protocol:
(§4)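 HT-29 cells stably expressing NF-κB-driven hrGFP given compound (DMSO <0.5%) for 2 h at the maximum non-cytotoxic concentration, then TNF-α at 3 ng/mL final for 18–24 h. Cells trypsinised and stained with propidium iodide; 5000 events gated on FSC/SSC. The %GFP-positive among PI-excluding live cells is normalised to TNF-α/DMSO control, ± SD.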

The subject of series [8] is HT-29. Description: Inhibition of TNFalpha-induced NF-kappaB activation expressed in human HT-29 cells coexpressing hrGFP at 100 uM after 24 hrs by propidium iodide staining-based flow cytometric analysis relative to control. The class given is cell-based. In a few lines:
as §4

The subject of series [9] is Mus musculus. Description: Analgesic activity in albino mouse assessed as inhibition of acetic acid-induced abdominal constriction at 100 umol/kg, po administered 1 hr before acetic acid challenge measured after 60 mins relative to control. The class given is functional. The following applies: Abdomen. In a few lines: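 Albino mice of both sexes (18–23 g) were dosed orally as a suspension in 5% arabic gum in saline, with vehicle controls. After 1 h they received 0.6% acetic acid ip (0.1 mL/10 g). Constrictions were counted for 20 min starting 10 min after injection. Data are % inhibition vs vehicle, mean ± SEM, Student t-test.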

For series [10], the system named is Salmonella typhimurium. Description: Induction of mutagenesis in Salmonella Typhimurium TA98 assessed as number of revertants at 4 to 350 ug/plate in absence of mouse liver S9 fraction. The format is toxicity, organism-based. The following applies: salmonella enterica subsp. enterica serovar typhimurium. A digest of the protocol: (§5)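 S. typhimurium TA98, plate incorporation on minimal glucose (Vogel-Bonner) agar. Compounds were in DMSO, dosed in triplicate with a top non-toxic dose of 250 or 350 µg/plate. Runs were without S9 (positive control 4-nitro-o-phenylenediamine, 20 µg/plate) or with 500 µL Aroclor-induced mouse liver S9 (positive control 2-aminofluorene, 10 µg/plate), plus a DMSO control. Revertants were counted manually; mutagenic means ≥2-fold spontaneous revertants at two consecutive doses.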

Series [11] has as its system Salmonella typhimurium. Description: Induction of mutagenesis in Salmonella Typhimurium TA98 assessed as number of revertants at 4 to 350 ug/plate in presence of mouse liver S9 fraction. The class given is toxicity, organism-based. The note with it: salmonella enterica subsp. enterica serovar typhimurium. In a few lines: as §5
For series [12], the system named is Rattus norvegicus. Description: Antihyperalgesic activity against carrageenan-induced thermal hyperalgesia in Wistar rat assessed as latency of withdrawal response at 100 umol/kg, po administered 1 hr before carrageenan challenge measured after 30 to 240 mins by hot plate test. The format is functional, organism-based. In a few lines: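 Wistar rats of both sexes (150–200 g) dosed orally at 100 µmol/kg as suspension in 5% arabic gum in saline, vehicle controls. After 1 h, 1% carrageenan (1 mg/paw) or saline injected subplantar. Left hind paw withdrawal latency on hot plate at 51 ± 0.1 °C read at 0–240 min, 20 s cut-off. Δ latency = time-0 latency minus later latency; mean ± SEM, n = 8–10; Student t-test.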

In series [13] the test system is Rattus norvegicus. Description: Antihyperalgesic activity against carrageenan-induced thermal hyperalgesia in Wistar rat assessed as latency of withdrawal response at 100 umol/kg, po administered 1 hr before carrageenan challenge measured after 1 hr by hot plate test. The class given is functional. In a few lines: as §3
Series [14] in a line: Inhibition of soybean lipoxygenase using arachidonic acid as substrate. Set-up: species or system Glycine max. In a few lines: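 Soybean 15-lipoxygenase kit assay, arachidonic acid substrate, H2O2 as lipoxygenating agent in 0.1 M Tris-HCl pH 7.4. Single-point screen at 50 µM. IC50 found by varying concentration over 10–100 µM. Quercetin at 4 µM as positive control; duplicate means; Student t-test.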

In series [15] the test system is Salmonella typhimurium. Description: Induction of mutagenesis in Salmonella Typhimurium TA98 assessed as number of revertants at 3.1 to 250 ug/plate in presence of mouse liver S9 fraction. The class given is toxicity, organism-based. The note with it: salmonella enterica subsp. enterica serovar typhimurium. In a few lines: as §5
Series [16] concerns HT-29. Description: Inhibition of NF-kappaB activation expressed in human HT-29 cells assessed as inhibition of TNFalpha-stimulated IL8 release at 400 uM after 24 hrs by flow cytometric analysis relative to Thal. The format is cell-based. In a few lines: as §1
Series [17] relates to Salmonella typhimurium. Description: Induction of mutagenesis in Salmonella Typhimurium TA98 assessed as number of revertants at 3.1 to 250 ug/plate in absence of mouse liver S9 fraction. The format is toxicity, organism-based. The note with it: salmonella enterica subsp. enterica serovar typhimurium. A digest of the protocol: as §5

Regarding `Cc1[nH]cnc1C(=O)N/N=C/c1ccc2no[n+]([O-])c2c1`, in [1], the inhibition was 51%. The Activity entry was “Toxic” in series [2], 0 nM/min in series [3], 0 nM/min in series [4] and “Non-toxic” in [6]. The inhibition in vivo at 100 µmol/kg in series [5] came out at 14%. The same molecule had an NF-kappaB activation (% of TNF-alpha control) in series [7] of 71%.

As for `Cc1c(C(=O)N/N=C/c2ccc(N(C)C)cc2)no[n+]1[O-]`, in series [8], the NF-kappaB activity (% of TNF-alpha control) worked out at 150%. Moreover, the inhibition in vivo at 100 µmol/kg in series [9] stood at 22%. Also, the Activity result in [10] and in series [11] was “Non-toxic” in each case. The result in [12] was inactive.

Turning to `O=C(N/N=C/c1c(-c2ccccc2)no[n+]1[O-])c1ccc2c(c1)OCO2`, the Activity in series [3] was 0 nM/min; in [4], 0.39 nM/min; in series [15] it was “Non-toxic”; in [17], “Non-toxic”. The inhibition in vivo at 100 µmol/kg in series [13] stood at 14%. In series [8], the NF-kappaB activity (% of TNF-alpha control) was determined as 12%. The same molecule came in with an IC50 in series [14] of more than 100 µM. Moreover, the fold change (FC) in series [16] was 16.
